Hits are enriched below; roughly 3.7% of the tested compounds scored in any of these assays.
Kir21 inh: inhibitors of mouse Kir2.1 inward-rectifier potassium channel. Inward rectifier potassium channel 2 (Mus musculus), P35561. HEK293-Kir2.1, FluxOR thallium flux fluorescence; active compounds read low. B-score at 10 µM. 310,000 tested, 0.85% active;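 active = fluorescence ratio B-score at or below minus 3 SD of library scores, with starting-brightness B-score within 2 SD, cut at about -4.2 in these data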;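 note: channel flux triggered by added potassium and thallium sulfate stimulus; B-score of peak minus minimum fluorescence over baseline after thallium stimulus; more negative B-score means stronger Kir2.1 block with less thallium influx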
KCNK9 block: KCNK9 potassium channel inhibitors, primary screen, HEK293 cells, thallium flux | Potassium channel subfamily K member 9 (Homo sapiens), Q9NPC2 | B-score at 10 µM | AID 488922, 2010 | FluxOR thallium flux fluorescence; active compounds read low | 310,000 tested, 1.2% active;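 active = ratio B-score over 3 SD below the library mean, with starting fluorescence within 5 SD of its mean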;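 note: negative B-score means less thallium flux so channel inhibition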
KCNK3 block: human KCNK3 channel inhibitors, primary screen, CHO cells, FluxOR thallium flux, B-score. Potassium channel subfamily K member 3 (Homo sapiens), O14649. 340,000 tested, 0.84% active. FluxOR fluorescence; active compounds read low. B-score at 10 µM;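 active = B-score under library mean minus 4 SD, starting fluorescence ratio at most library mean plus 5 SD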;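 note: more negative B-score means stronger inhibition of thallium flux through KCNK3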
hERG protect: hERG rescue from dofetilide block, primary screen, cell-based, CHO-hERG, FluxOR thallium flux, dofetilide IC70 | AID 1511, 2009 | dofetilide IC70 present | activation (rescue from dofetilide block), less the hit threshold, % at 10 µM | Voltage-gated inwardly rectifying potassium channel KCNH2 (Homo sapiens), Q12809 | 310,000 tested, 0.51% active;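 active = activation above the mean of controls blocked by dofetilide plus 5 SD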;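 note: thallium influx through hERG after potassium depolarization seen as dye fluorescence rise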
KCNQ1 pot: potentiators or activators of KCNQ1 channel, primary screen, cell-based, thallium flux, high-throughput; AID 2648, 2010; CHO-K1 KCNQ1, thallium flux FluxOR fluorescence; active compounds read high; 310,000 tested, 0.35% active; B-score at 10 µM;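 active = fluorescence ratio B-score, a plate-corrected score, at least three library SD, with initial intensity B-score within 5 SD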
Target sequence (P51787 whole entry, looked up): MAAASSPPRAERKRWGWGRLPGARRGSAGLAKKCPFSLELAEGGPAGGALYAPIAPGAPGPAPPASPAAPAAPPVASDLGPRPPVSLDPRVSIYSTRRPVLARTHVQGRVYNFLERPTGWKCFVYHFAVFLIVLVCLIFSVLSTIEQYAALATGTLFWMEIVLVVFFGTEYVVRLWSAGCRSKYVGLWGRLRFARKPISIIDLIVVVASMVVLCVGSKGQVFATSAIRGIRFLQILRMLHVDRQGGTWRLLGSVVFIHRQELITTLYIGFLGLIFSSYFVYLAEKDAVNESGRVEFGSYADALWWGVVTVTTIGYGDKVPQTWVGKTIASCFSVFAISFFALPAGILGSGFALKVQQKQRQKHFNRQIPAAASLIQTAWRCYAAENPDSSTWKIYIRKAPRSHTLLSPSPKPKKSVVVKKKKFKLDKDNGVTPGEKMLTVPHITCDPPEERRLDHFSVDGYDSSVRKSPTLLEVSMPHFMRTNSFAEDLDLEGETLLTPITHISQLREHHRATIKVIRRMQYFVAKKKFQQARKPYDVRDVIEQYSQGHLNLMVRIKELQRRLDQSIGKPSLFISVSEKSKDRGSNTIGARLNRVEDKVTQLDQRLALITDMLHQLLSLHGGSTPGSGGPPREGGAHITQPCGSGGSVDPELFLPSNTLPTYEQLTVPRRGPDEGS
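Material: CHO-K1 cells stably expressing KCNQ1. Medium: assay buffer for compound exposure, DMSO matched across wells. Reagent: K+/Tl+ depolarizing stimulus. Compound dosing: single-concentration screen. Times: 37 °C overnight plating, 90-min dark dye load, 20-min compound pretreatment. Technique: FluxOR Tl+ flux fluorescence.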
KCNQ1 block: inhibitors of human KCNQ1 channel, primary screen, cell-based, thallium flux, high-throughput | 310,000 tested, 1.3% active | Potassium voltage-gated channel subfamily KQT member 1 (Homo sapiens), P51787 | CHO-K1 KCNQ1, FluxOR thallium flux fluorescence; active compounds read high | B-score at 10 µM;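 active = compounds whose thallium flux B-score, printed positive for inhibition, exceeds three library SD while starting fluorescence stays within three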;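 note: channel opened by potassium depolarization with thallium stimulus after 20 min compound exposure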
KCNK9 inh conf: KCNK9 potassium channel inhibitors, confirmation, HEK293 cells, thallium flux, duplicate; shares compounds with KCNK9 block; FluxOR thallium flux fluorescence; inhibition, % at 10 µM; 4,900 tested, 43% active; AID 492992, 2010;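 active = thallium signal inhibited by more than 5 SD of the compound-free buffer control wells, on both duplicate plates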;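 note: 0% = assay buffer control wells without compound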
Kir21 sel: mouse Kir2.1 channel inhibition, confirmation, selectivity assay for KCNK9 modulator project, cell-based, HEK293, thallium flux. shares compounds with KCNK9 block. Kir2.1 cells, FluxOR thallium flux fluorescence. inhibition, % at 10 µM. 4,900 tested, 4% active;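 active = thallium signal drop more than 5 SD beyond the mean of the no-compound control wells, seen in both duplicate plates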;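 note: signal is fluorescence rise after thallium addition divided by baseline fluorescence; plate controls were assay buffer only for no effect and full block by chlorpromazine control for full effect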
KCNK9 uninduced: thallium flux in non-induced HEK293 cells, confirmation, counter-screen for KCNK9 inhibitor project, cell-based, second counter screen, non-induced KCNK9-HEK293; inhibition, % at 10 µM; shares compounds with KCNK9 block; 4,900 tested, 40% active; FluxOR thallium flux; AID 492997, 2010;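 active = thallium signal drop beyond 5 SD of the untreated control mean, on both duplicate plates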;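 note: plate controls were buffer only IC0 wells for no effect and SID17386958 at its maximal inhibitory level for full effect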
Numbers without * were called inactive; i = inactive; · = no result shown.

SMILES | Kir21 inh | KCNK9 block | KCNK3 block | hERG protect | KCNQ1 pot | KCNQ1 block | KCNK9 inh conf | Kir21 sel | KCNK9 uninduced
COc1ccc(C(C)=O)cc1CSc1ccc2c(c1)OCCO2 | -2.6 | i | i | -10 | i | i | i | i | i
COc1cccc(NC(=S)N(CCCN2CCC(C)CC2)Cc2cccs2)c1 | 1.3 | i | i | -9 | i | i | · | · | ·
Cc1ccc(-c2[nH]c(=S)[nH]c(=O)c2C#N)cc1 | 0.18 | i | i | -7 | i | i | · | · | ·
c1ccc2sc(NC3=NCN(CC4CCCO4)CN3)nc2c1 (stereo not drawn) | 0.21 | i | i | -16 | i | i | · | · | ·
CCN(CC)c1ccc(/C=N/N2CCN(Cc3ccc(C)cc3)CC2)c(O)c1 | -1.9 | i | i | -5 | i | i | i | i | i
Cc1[nH]n(-c2ccc(Br)cc2)c(=O)c1/C=N/NC(=O)c1ccccc1 | -0.22 | i | i | -9 | i | i | i | i | i
O=C(N/N=C\c1cccc(Cl)c1)c1ccc(Cn2cc(Br)c([N+](=O)[O-])n2)o1 | -1.4 | -16* | i | -10 | i | i | 68%* | i | 32%*
CCOC(=O)c1c(C)c(C(=O)N2CCc3ccccc3C2)c(C)n1CC | 1.4 | i | i | -13 | i | i | i | i | i
OCc1ccnc2oc3ccccc3c12 | 0.95 | i | i | -3 | i | i | · | · | ·
N/C(Cc1ccc(Cl)cc1Cl)=N\OC(=O)Cc1ccc(Cl)cc1 | 0.31 | i | i | -6 | i | i | · | · | ·
C=C(C)COc1ccc(-c2[nH]ncc2Oc2ccccc2OC)c(O)c1 | -0.12 | i | i | -8 | i | i | · | · | ·
COc1cc(OC)cc(C(=O)N[C@H](C(=O)N2CCc3ccccc32)C(C)C)c1 | 1.8 | -11* | i | -8 | i | i | 71%* | i | 31%*
O=C(CCc1ccccc1)C(=O)N1CCCC(C(=O)c2cccc(Cl)c2)C1 (stereo not drawn) | -0.48 | i | i | -6 | i | i | i | 32%* | 37%*
O=C(NCCc1ccncc1)c1ccc2nc(Cc3cccc(Cl)c3)oc2c1 | -1.5 | i | i | -18 | i | i | · | · | ·
OC(COC(c1ccc(Cl)cc1)c1ccc(Cl)cc1)CN1CCc2ccccc2C1 (stereo not drawn) | -0.39 | -16* | i | -23 | i | i | 58%* | i | 38%*
O=c1cc(N2CCCCC2)c(-c2ccccc2)nn1Cc1ccc(F)cc1 | -0.23 | -12* | i | -31 | i | i | 60%* | i | 36%*
O=C(CCN1C(=O)/C(=C/c2ccccc2Cl)SC1=S)Nc1ccccc1C(=O)O | -3 | i | i | -26 | i | i | i | i | i
CCOC(=O)c1c(C)[nH]c(N=Nc2ccc(C)cc2)c1C | -0.18 | i | i | -5 | i | i | · | · | ·
Cc1ccc2cc(CN(Cc3ccco3)C(=O)NCc3ccccc3)c(=O)[nH]c2c1C | -0.27 | i | i | -5 | i | i | · | · | ·
Clc1ccc(SCCOCCN2CCc3ccccc3C2)cc1 | -8.5* | i | i | -9 | i | i | i | i | i
Cc1ccc(OCCOC(=O)C2CCN(S(=O)(=O)c3ccc(C)c(C)c3)CC2)cc1 | -1.4 | i | i | -7 | i | i | i | i | i
O=c1oc2ccccc2cc1-c1csc(NN=C2CCCCC2)n1 | 0.09 | i | i | -7 | i | i | i | i | i
CCNc1c(NS(=O)(=O)c2ccc(F)c(Cl)c2)c(=O)oc2ccccc12 | -0.54 | i | i | -9 | i | i | · | · | ·
OC(CNCc1ccc(-c2ccccc2)cc1)c1ccccc1 (stereo not drawn) | -0.06 | i | i | -19 | i | i | · | · | ·
C=CCN(C(=O)c1oc2c(Cl)cc(C)cc2c1C)C1CCS(=O)(=O)C1 (stereo not drawn) | -1.9 | i | i | -7 | i | i | i | i | i
SMILES | Kir21 inh | KCNK9 block | KCNK3 block | hERG protect | KCNQ1 pot | KCNQ1 block | KCNK9 inh conf | Kir21 sel | KCNK9 uninduced
COc1ccc(-c2csc3nc(-c4ccccc4OC)oc(=O)c23)cc1 | 0.36 | -11* | i | -9 | i | i | 72%* | i | i
CCNCC(=O)N1c2ccccc2CCc2ccc(NC(=O)OCC)cc21 | -0.17 | -11* | i | -11 | i | i | 54%* | i | 34%*
Cc1cccc(C)c1-n1nnnc1SCSc1nnnn1-c1c(C)cccc1C | 1.6 | -13* | i | -8 | i | i | i | i | 35%*
CC(=O)c1cn(CCOc2ccccc2C)c2ccccc12 | -1 | i | i | -8 | i | i | · | · | ·
CO/N=C(\c1nonc1N)N1CCN(c2ccc(Cl)cc2[N+](=O)[O-])CC1 | 1.4 | -8.3* | i | -14 | i | i | 32%* | i | 39%*
CC(=O)OC1C(=O)N(Cc2ccccc2)C1c1ccc(C)cc1 (stereo not drawn) | · | · | i | · | · | · | · | · | ·
CCC(C)C(=O)Nc1nc(C)c(-c2csc(Nc3cc(OC)ccc3OC)n2)s1 (stereo not drawn) | 0 | -11* | i | -26 | i | i | 40%* | i | 27%*
O=C(c1ccc2ccccc2c1)C1CCCN(C(=O)c2cccnc2)C1 (stereo not drawn) | 1.9 | i | i | -1 | i | i | · | · | ·
